According to ChEMBL document CHEMBL1955828, “Anti-mycobacterial activities of some cationic and anionic calix[4]arene derivatives” (Bioorg Med Chem, 2012):
In brackets after ≈: the same amount, converted by molar mass.

Tests used:
[1] = tested on: Mycobacterium tuberculosis; assay: Antimycobacterial activity against Mycobacterium tuberculosis H37Rv at 1 uM after 6 days by MTT assay; format: functional; conditions: 144 h, read-out: GI
[2] = tested on: Mycobacterium tuberculosis; assay: Antimycobacterial activity against Mycobacterium tuberculosis H37Rv at 10 uM after 6 days by MTT assay; format: functional; conditions: 144 h, read-out: GI
[3] = tested on: Mycobacterium tuberculosis; assay: Antimycobacterial activity against Mycobacterium tuberculosis H37Rv after 6 days by MTT assay; format: functional, organism-based; conditions: 144 h
Outline: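 Twofold serial compound dilutions in Middlebrook 7H9 broth were inoculated with bacterial suspension in 7H9 (H37Rv, or INH-resistant MYC5165) and incubated 6 days. MTT (1 mg/mL) was then added, followed by 1 more day of incubation, solubilisation buffer, and OD read at 570 nm. MIC was the lowest concentration inhibiting growth relative to untreated bacilli, and IC50 was also determined.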

[4] = Cytotoxicity against human MRC5 cells by MTT assay; format: cell-based
Escherichia coli = assay: Antibacterial activity against Escherichia coli ATCC 25922 by microdilution method; format: functional
Pseudomonas aeruginosa = assay: Antibacterial activity against Pseudomonas aeruginosa ATCC 27853 by microdilution method; format: functional
Staphylococcus aureus = assay: Antibacterial activity against Staphylococcus aureus ATCC 25923 by microdilution method; format: functional
Enterococcus faecalis = assay: Antibacterial activity against Enterococcus faecalis ATCC 29212 by microdilution method; format: functional

SMILES | inhibition of growth at 1 µM [1] [%] | inhibition of growth at 10 µM [2] [%] | MIC [3] [µM] | also measured
N=C(N)NCCc1cc2c(O)c(c1)Cc1cc(CCNC(=N)N)cc(c1O)Cc1cc(CCNC(=N)N)cc(c1O)Cc1cc(CCNC(=N)N)cc(c1O)C2.O=C(O)C(F)(F)F | 73 | 97 | 0.8 | IC50 [3]: 250 nM; CC50 [4]: 256 µg/mL; MIC (Escherichia coli): 4 µg/mL; MIC (Pseudomonas aeruginosa): 4 µg/mL; MIC (Staphylococcus aureus): 4 µg/mL; MIC (Enterococcus faecalis): 4 µg/mL
Cc1ccnc(-c2cc(C)ccn2)c1 |  |  | 136 (≈ 25 µg/mL) | 
Cc1csc(-c2nc(COc3c4cc(CC(=O)O)cc3Cc3cc(CC(=O)O)cc(c3O)Cc3cc(CC(=O)O)cc(c3OCc3csc(-c5nc(C)cs5)n3)Cc3cc(CC(=O)O)cc(c3O)C4)cs2)n1 |  |  | > 50 | 
O=P(O)(O)Cc1cc2c(O)c(c1)Cc1cc(CP(=O)(O)O)cc(c1O)Cc1cc(CP(=O)(O)O)cc(c1O)Cc1cc(CP(=O)(O)O)cc(c1O)C2 | 0 | 5 |  | 
Cc1ccc(-c2ccc(COc3c4cc(CCNC(=N)N)cc3Cc3cc(CCNC(=N)N)cc(c3O)Cc3cc(CCNC(=N)N)cc(c3OCc3ccc(-c5ccc(C)cn5)nc3)Cc3cc(CCNC(=N)N)cc(c3O)C4)cn2)nc1.O=C(O)C(F)(F)F | 62 | 98 | 0.8 | IC50 [3]: 50 nM; CC50 [4]: 128 µg/mL; MIC (Escherichia coli): 4 µg/mL; MIC (Pseudomonas aeruginosa): 4 µg/mL; MIC (Staphylococcus aureus): 4 µg/mL; MIC (Enterococcus faecalis): 4 µg/mL
Cc1ccc(-c2ccc(COc3c4cc(CCN)cc3Cc3cc(CCN)cc(c3O)Cc3cc(CCN)cc(c3OCc3ccc(-c5ccc(C)cn5)nc3)Cc3cc(CCN)cc(c3O)C4)cn2)nc1 | 63 | 81 | 0.8 (≈ 0.769 µg/mL) | IC50 [3]: 200 nM
CO[C@H]1/C=C/O[C@@]2(C)Oc3c(C)c(O)c4c(O)c(c(/C=N/N5CCN(C)CC5)c(O)c4c3C2=O)NC(=O)/C(C)=C\C=C\[C@H](C)[C@H](O)[C@@H](C)[C@@H](O)[C@@H](C)[C@H](OC(C)=O)[C@@H]1C [RIFAMPIN] |  |  | 0.24 (≈ 0.198 µg/mL) | 
O=C(O)Cc1cc2c(O)c(c1)Cc1cc(CC(=O)O)cc(c1O)Cc1cc(CC(=O)O)cc(c1O)Cc1cc(CC(=O)O)cc(c1O)C2 | 0 | 7 |  | 
NCCc1cc2c(O)c(c1)Cc1cc(CCN)cc(c1O)Cc1cc(CCN)cc(c1O)Cc1cc(CCN)cc(c1O)C2 | 27 | 76 | 3.2 (≈ 1.91 µg/mL) | IC50 [3]: 400 nM
c1ccc(-c2ccccn2)nc1 [DIPYRIDYL] |  |  | 160 (≈ 25 µg/mL) | 
Cc1cccc(-c2cccc(COc3c4cc(CCN)cc3Cc3cc(CCN)cc(c3O)Cc3cc(CCN)cc(c3OCc3cccc(-c5cccc(C)n5)n3)Cc3cc(CCN)cc(c3O)C4)n2)n1 | 7 | 0 |  | 
O=S(=O)(O)c1cc2c(O)c(c1)Cc1cc(S(=O)(=O)O)cc(c1O)Cc1cc(S(=O)(=O)O)cc(c1O)Cc1cc(S(=O)(=O)O)cc(c1O)C2 | 0 | 0 |  | 
CN[C@@H]1[C@H](O[C@H]2[C@H](O[C@H]3[C@H](O)[C@@H](O)[C@H](N=C(N)N)[C@@H](O)[C@@H]3N=C(N)N)O[C@@H](C)[C@]2(O)C=O)O[C@@H](CO)[C@H](O)[C@H]1O [STREPTOMYCIN] |  |  | 0.7 (≈ 0.407 µg/mL) | 
O=C(O)c1cn(C2CC2)c2cc(N3CCNCC3)c(F)cc2c1=O [CIPROFLOXACIN] |  |  | 2.5 (≈ 0.828 µg/mL) | 
NNC(=O)c1ccncc1 [ISONIAZID] |  |  | 0.6 (≈ 0.0823 µg/mL) | 
Cc1csc(-c2nc(COc3c4cc(CP(=O)(O)O)cc3Cc3cc(CP(=O)(O)O)cc(c3O)Cc3cc(CP(=O)(O)O)cc(c3OCc3csc(-c5nc(C)cs5)n3)Cc3cc(CP(=O)(O)O)cc(c3O)C4)cs2)n1 |  |  | 50 (≈ 59.5 µg/mL) | 
Cc1cccc(-c2cccc(COc3c4cc(CCNC(=N)N)cc3Cc3cc(CCNC(=N)N)cc(c3O)Cc3cc(CCNC(=N)N)cc(c3OCc3cccc(-c5cccc(C)n5)n3)Cc3cc(CCNC(=N)N)cc(c3O)C4)n2)n1.O=C(O)C(F)(F)F | 7 | 10 |  | MIC (Escherichia coli): 4 µg/mL; MIC (Pseudomonas aeruginosa): 4 µg/mL; MIC (Staphylococcus aureus): 4 µg/mL; MIC (Enterococcus faecalis): 4 µg/mL
Cc1cccc(-c2cccc(COc3c4cc(S(=O)(=O)O)cc3Cc3cc(S(=O)(=O)O)cc(c3O)Cc3cc(S(=O)(=O)O)cc(c3OCc3cccc(-c5cccc(C)n5)n3)Cc3cc(S(=O)(=O)O)cc(c3O)C4)n2)n1 |  |  | > 50 | 
CCc1cc(C(N)=S)ccn1 [ETHIONAMIDE] |  |  | 9 (≈ 1.5 µg/mL) | 
Cc1cccc(-c2cccc(COc3c4cc(CP(=O)(O)O)cc3Cc3cc(CP(=O)(O)O)cc(c3O)Cc3cc(CP(=O)(O)O)cc(c3OCc3cccc(-c5cccc(C)n5)n3)Cc3cc(CP(=O)(O)O)cc(c3O)C4)n2)n1 |  |  | 50 (≈ 58.2 µg/mL) | IC50 [3]: 12400 nM
Cc1cccc(-c2cccc(COc3c4cc(CC(=O)O)cc3Cc3cc(CC(=O)O)cc(c3O)Cc3cc(CC(=O)O)cc(c3OCc3cccc(-c5cccc(C)n5)n3)Cc3cc(CC(=O)O)cc(c3O)C4)n2)n1 |  |  | > 50 | 
Cc1csc(-c2nc(COc3c4cc(CCN)cc3Cc3cc(CCN)cc(c3O)Cc3cc(CCN)cc(c3OCc3csc(-c5nc(C)cs5)n3)Cc3cc(CCN)cc(c3O)C4)cs2)n1 | 25 | 19 |  | 
Cc1csc(-c2nc(COc3c4cc(CCNC(=N)N)cc3Cc3cc(CCNC(=N)N)cc(c3O)Cc3cc(CCNC(=N)N)cc(c3OCc3csc(-c5nc(C)cs5)n3)Cc3cc(CCNC(=N)N)cc(c3O)C4)cs2)n1.O=C(O)C(F)(F)F | 54 | 90 | 1.6 | IC50 [3]: 400 nM; CC50 [4]: 16 µg/mL; MIC (Escherichia coli): 4 µg/mL; MIC (Pseudomonas aeruginosa): 4 µg/mL; MIC (Staphylococcus aureus): 4 µg/mL; MIC (Enterococcus faecalis): 4 µg/mL
Cc1csc(-c2nc(COc3c4cc(S(=O)(=O)O)cc3Cc3cc(S(=O)(=O)O)cc(c3O)Cc3cc(S(=O)(=O)O)cc(c3OCc3csc(-c5nc(C)cs5)n3)Cc3cc(S(=O)(=O)O)cc(c3O)C4)cs2)n1 |  |  | > 50 | 
CC[C@@H](CO)NCCN[C@@H](CC)CO [ETHAMBUTOL] |  | 65 | 9.8 (≈ 2 µg/mL) | 
